Screens: PubChem, several laboratories
Hck-Nef inh = inhibitors of human Hck kinase activated by Nef; P08631; Recombinant Hck-YEEI plus Nef, Z-Lyte FRET kinase assay; inhibition, % at 20 µM; 220,000 tested, 0.68% active;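 active = Hck-Nef kinase inhibition above about 50%, limit read from the data; inactive = inhibition below that limit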;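 note: 0% = DMSO with Hck plus Nef and 100% = Hck alone without Nef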
Runt-SMMHC FRET = Runt domain-CBFb-SMMHC interaction inhibition; inhibition, % at 20 µM; 220,000 tested, 0.74% active; AID 1434; Cerulean-Runt/Venus-CBFb-SMMHC FRET ratio 530/480, 1 h; Q01196+Q13951;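 active = mean inhibition across duplicate retests at 20 µM reaching about 50%, limit read from the data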;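 note: 0% = DMSO wells and 100% = wells with excess untagged CBFb-SMMHC; inhibitors lower the FRET ratio by blocking Runt binding to CBFb-SMMHC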
PERK inh = blocks human PERK kinase. CHO PERK-DD fusion, SEAP luminescence translation reporter. inhibition, % at 5.6 µM. 220,000 tested, 0.17% active. Q9NZJ5;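 active = inhibition above the mean inhibition of all tested compounds plus 3 SD, set separately per screening campaign, cut at about 2.9% in these data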;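 note: PERK kinase domain activated by AP20187 dimerizer at 100 nM; 0% = DMSO with dimerizer and 100% = rapamycin at 8.4 µM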
Runt-CBFb FRET = blocks binding of human RUNX1 Runt domain to CBFb | inhibition, % at 20 µM | Cerulean-Runt/Venus-CBFb FRET ratio 530/480, 1 h | 220,000 tested, 0.46% active | AID 1496 | Q01196+Q13951;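 active = inhibition over about 50% at 20 µM in the single-dose screen, limit read from the data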;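 note: 0% = DMSO wells and 100% = excess unlabeled CBFb competitor control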
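test system = Cerulean-Runt domain fusion protein, energy donor | probe or stimulus = Venus-CBFb binding partner, 100 nM | incubation = two 1 h room-temperature incubations shielded from light | detection = fluorescence energy transfer, 422 nm excitation, 530/480 nm emission | measure = loss of energy transfer signal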
RanGTP-Imp inh = disruptors of Ran-importin-beta complex formation – biochemical, FRET, CFP-Ran, YFP-importin-beta, homogeneous, primary screen; inhibition, % (no concentration beside the values); cell-free CFP-Ran/YFP-importin-beta FRET ratio; 300,000 tested, 1.1% active;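 active = more than half of the replicate wells show a fall in the fluorescence ratio signal beyond about 16%, limit read from the data, passing the limit was not always enough; inconclusive = exactly half of the replicate wells pass the set limit; inactive = fewer than half of replicates pass the limit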;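 note: 0% = DMSO wells and 100% = Ran loaded with GDP instead of GTP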
eIF4E 4G PPI = eIF4E/eIF4G interaction inhibition in translation initiation; 220,000 tested, 0.37% active; inhibition, % at 21.7 µM; AID 782; TR-FRET eIF4E-eIF4GI(517-606) binding, 2 h;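 active = inhibition above about 30%, limit read from the data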;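 note: 0% = full FRET control wells and 100% = background wells lacking eIF4GI fragment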
Hck Nef conf = Hck-Nef kinase inhibition, confirmation. 1,300 tested, 28% active. shares compounds with Hck-Nef inh. calls only at 10 µM. AID 463188. Recombinant Hck-YEEI:Nef, Z-Lyte FRET kinase assay;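 active = average inhibition of at least 50%, with Z-scores no higher than 3 in both the phospho-tyrosine peptide and fluorescence counterscreens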
* marks the source's active call; other numbers are inactive results; i = inactive; ? = inconclusive; nt = no result shown; + = active, no number. Rows were chosen to be rich in hits. Some 2.2% of all compounds tested hit in one or more screens of this group.

SMILES	Hck-Nef inh	Runt-SMMHC FRET	PERK inh	Runt-CBFb FRET	RanGTP-Imp inh	eIF4E 4G PPI	Hck Nef conf
COc1ccc(NC(=O)c2nc[nH]c2C(=O)N2CCC(C)CC2)cc1	33	2	nt	1	-2	-3	nt
c1ccc(CSc2ccc(-c3ccco3)nn2)cc1	0	34	1	41	1	3	nt
COc1ccc(Cl)cc1C(=O)Nc1cccnc1	nt	nt	nt	nt	5	nt	nt
COc1cc2nc(SCC(=O)NCc3ccco3)n(Cc3ccc(Cl)cc3)c(=O)c2cc1OC	100*	-7	0	-1	3	-2	+
Cc1nc2ccn(Cc3ccccc3)c(=O)c2cc1C(=O)N1CCN(c2ccc(F)cc2)CC1	nt	nt	nt	nt	69*	nt	nt
CNc1ccc(Br)cc(C(=O)/C=C/c2cccc(Cl)c2Cl)c1=O	51*	-15	0	13	nt	16	i
Cc1cc(C)cc(NC(=O)c2ccc(CSc3nnc(C)s3)cc2)c1	101*	-6	0	-6	4	-1	i
CC(=O)NS(=O)(=O)c1ccc(NS(=O)(=O)c2ccc(F)cc2)cc1	2	6	1	89*	-1	3	nt
O=C(c1ccccc1)c1ccc2nc(Nc3ccccc3)c3nncn3c2c1	68*	-65	-2	0	1	6	i
Cc1cc(-c2nc3cccnc3s2)ccc1NS(=O)(=O)c1cccs1	95*	107*	0	128*	92*	2	i
O=c1c2ccccc2sn1-c1cc(S(=O)(=O)N2CCOCC2)ccc1N1CCOCC1	93*	29	-1	2	7	71*	+
COc1ccc(C(=O)OCn2nnc3ccccc3c2=O)cc1	26	-4	0	0	3	-2	nt
COc1ccc(-c2nnc(SCC(=O)Nc3sc4c(c3C#N)CCCC4)n2-c2ccccc2)cc1	96*	-5	0	1	6	5	+
CCOc1ccccc1N(CC(=O)Nc1ccccc1C(=O)N1CCCC1)S(C)(=O)=O	nt	nt	nt	nt	3	nt	nt
COc1ccc(C2CC3(CC(C)(C)NC(SC)=N3)Oc3cc(O)cc(C)c32)cc1 (stereo not drawn)	5	9	-1	-3	8	27	nt
COc1cc(NC(=O)c2cccs2)c(OC)cc1NC(=O)CCC(=O)Nc1ccc2ncccc2c1	65*	-14	0	-4	2	23	i
Cc1cc(-n2ccnc2)n2c(nc3ccccc32)c1C#N	6	48	1	37	3	-2	nt
COc1ccc(CNC(=O)CN(C(=O)CCC(=O)Nc2ccccn2)c2cc(C)ccc2C)cc1	nt	nt	nt	nt	8	nt	nt
O=C1S/C(=C\C=C\c2ccco2)C(=O)N1c1ccc(O)cc1	6	0	2	15	-4	-5	nt
Cc1ccc(S(=O)(=O)N2CCCCC2)cc1C(=O)NCc1ccccn1	nt	nt	nt	nt	1	nt	nt
COCC(=O)Nc1ccc(OC)c(Cl)c1	-24	2	1	2	3	2	nt
COC(=O)c1c(NC(=O)c2ccco2)sc2c1CCC2	3	0	0	2	4	1	nt
NC(=O)CC(NC(=O)Cc1ccc(Br)cc1)c1ccc(NCCc2ccc(F)cc2)c([N+](=O)[O-])c1 (stereo not drawn)	50*	-14	nt	-6	-1	-4	i
COc1ccccc1C(=O)NNC(=O)C(=O)NC(C)C	59*	nt	1	nt	-2	-3	i
Nc1nonc1-c1nc2ccccc2n1CC(=O)N/N=C/c1ccc(-c2cccc(C(=O)O)c2)o1	91*	34	1	37	0	6	+
Cc1cc2ncc(S(C)(=O)=O)c(N)n2n1	24	-2	0	0	-1	-3	nt
CC(=O)Nc1ccccc1OC(C)C(=O)N1CC(C)CC(C)C1 (stereo not drawn)	12	-5	1	2	8	-2	nt
O=C(/C=C/c1cccc(Cl)c1)NCc1cccs1	0	-4	2	-1	2	-2	nt
